In the M2OR odorant receptor database:

Columns and labels:
Conditions in all cases: stereoisomer not certain
[1] = target: UniProt Q8VF06
Procedure, shortened: (§1)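 Each receptor–molecule pair is labelled responsive or non-responsive (inactive) according to whether the original authors judged the measured signal statistically different from baseline. The data were taken from the main text and supplementary material of published papers and checked for typos and inconsistencies. Assay methods differed by source, with transient luciferase assays in mammalian cell lines being common.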

[2] = target: T1, UniProt Q8VF24
T1 sequence (whole entry): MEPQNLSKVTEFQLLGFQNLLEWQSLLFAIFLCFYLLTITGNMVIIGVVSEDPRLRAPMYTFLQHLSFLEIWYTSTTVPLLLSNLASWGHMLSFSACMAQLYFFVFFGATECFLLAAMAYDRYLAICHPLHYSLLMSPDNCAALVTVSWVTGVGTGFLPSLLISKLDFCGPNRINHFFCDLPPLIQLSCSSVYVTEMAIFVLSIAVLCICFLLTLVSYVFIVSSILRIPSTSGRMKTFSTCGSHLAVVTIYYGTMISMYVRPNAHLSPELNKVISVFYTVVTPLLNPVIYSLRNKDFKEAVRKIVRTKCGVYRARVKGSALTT
Procedure, shortened: as §1

[3] = target: T2, UniProt Q8VF43
T2 sequence (whole entry): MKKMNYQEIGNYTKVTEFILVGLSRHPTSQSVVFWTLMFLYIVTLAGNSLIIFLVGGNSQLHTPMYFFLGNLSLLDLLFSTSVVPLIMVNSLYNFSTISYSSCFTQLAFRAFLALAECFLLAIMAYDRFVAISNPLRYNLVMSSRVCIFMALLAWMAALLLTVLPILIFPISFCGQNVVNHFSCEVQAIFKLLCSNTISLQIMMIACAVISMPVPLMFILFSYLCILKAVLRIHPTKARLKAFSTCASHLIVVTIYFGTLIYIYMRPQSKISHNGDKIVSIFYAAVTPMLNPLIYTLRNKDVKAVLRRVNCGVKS
Procedure, shortened: as §1

[4] = target: T3, UniProt Q8VF44
T3 sequence (whole entry): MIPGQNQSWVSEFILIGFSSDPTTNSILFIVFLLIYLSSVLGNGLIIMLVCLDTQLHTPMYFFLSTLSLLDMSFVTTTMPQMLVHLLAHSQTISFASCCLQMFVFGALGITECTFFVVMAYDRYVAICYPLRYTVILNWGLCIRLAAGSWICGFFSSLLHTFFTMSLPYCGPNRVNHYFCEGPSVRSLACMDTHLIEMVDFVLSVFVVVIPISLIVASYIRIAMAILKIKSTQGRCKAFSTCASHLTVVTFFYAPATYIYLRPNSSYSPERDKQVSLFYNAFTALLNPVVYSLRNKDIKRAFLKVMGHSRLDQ
Procedure, shortened: as §1

[5] = target: T4, UniProt Q8VF52
T4 sequence (whole entry): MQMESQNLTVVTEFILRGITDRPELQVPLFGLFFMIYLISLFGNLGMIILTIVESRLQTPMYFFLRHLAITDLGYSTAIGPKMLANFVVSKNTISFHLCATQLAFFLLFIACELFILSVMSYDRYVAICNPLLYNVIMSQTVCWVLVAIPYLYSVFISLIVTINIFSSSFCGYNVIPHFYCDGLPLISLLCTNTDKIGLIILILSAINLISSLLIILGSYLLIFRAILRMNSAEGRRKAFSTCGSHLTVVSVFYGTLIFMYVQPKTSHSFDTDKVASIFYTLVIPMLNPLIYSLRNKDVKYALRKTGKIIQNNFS
Procedure, shortened: as §1

[6] = target: T5, UniProt Q8VFG6
T5 sequence (whole entry): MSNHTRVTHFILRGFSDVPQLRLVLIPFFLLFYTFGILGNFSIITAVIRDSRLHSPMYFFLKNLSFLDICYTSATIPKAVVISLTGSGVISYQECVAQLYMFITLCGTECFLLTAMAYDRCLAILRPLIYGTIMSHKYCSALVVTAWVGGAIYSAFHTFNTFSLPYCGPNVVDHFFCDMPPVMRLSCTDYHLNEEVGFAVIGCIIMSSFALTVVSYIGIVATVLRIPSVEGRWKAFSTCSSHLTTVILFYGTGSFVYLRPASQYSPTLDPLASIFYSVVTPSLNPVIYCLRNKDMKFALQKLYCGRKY
Procedure, shortened: as §1

[7] = target: T6, UniProt Q8VFM8
T6 sequence (whole entry): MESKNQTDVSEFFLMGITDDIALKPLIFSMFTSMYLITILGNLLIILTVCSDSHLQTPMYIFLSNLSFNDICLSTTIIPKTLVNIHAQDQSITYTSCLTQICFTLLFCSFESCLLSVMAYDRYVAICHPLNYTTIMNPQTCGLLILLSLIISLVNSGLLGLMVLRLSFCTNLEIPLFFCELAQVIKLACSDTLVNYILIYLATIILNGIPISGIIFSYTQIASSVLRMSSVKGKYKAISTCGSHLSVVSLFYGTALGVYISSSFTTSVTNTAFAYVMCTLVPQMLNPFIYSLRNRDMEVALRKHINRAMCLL
Procedure, shortened: as §1

[8] = target: T7, UniProt Q8VFP5
T7 sequence (whole entry): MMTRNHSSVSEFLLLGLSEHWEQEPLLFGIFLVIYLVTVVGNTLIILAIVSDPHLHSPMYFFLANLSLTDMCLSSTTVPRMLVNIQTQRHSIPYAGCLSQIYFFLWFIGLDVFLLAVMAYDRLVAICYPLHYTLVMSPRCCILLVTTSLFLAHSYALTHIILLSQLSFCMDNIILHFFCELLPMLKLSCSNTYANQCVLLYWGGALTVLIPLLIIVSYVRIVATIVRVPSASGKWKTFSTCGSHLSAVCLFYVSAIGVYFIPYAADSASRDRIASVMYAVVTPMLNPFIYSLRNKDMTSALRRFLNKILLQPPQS
Procedure, shortened: as §1

[9] = target: T8, UniProt Q8VFZ6
T8 sequence (whole entry): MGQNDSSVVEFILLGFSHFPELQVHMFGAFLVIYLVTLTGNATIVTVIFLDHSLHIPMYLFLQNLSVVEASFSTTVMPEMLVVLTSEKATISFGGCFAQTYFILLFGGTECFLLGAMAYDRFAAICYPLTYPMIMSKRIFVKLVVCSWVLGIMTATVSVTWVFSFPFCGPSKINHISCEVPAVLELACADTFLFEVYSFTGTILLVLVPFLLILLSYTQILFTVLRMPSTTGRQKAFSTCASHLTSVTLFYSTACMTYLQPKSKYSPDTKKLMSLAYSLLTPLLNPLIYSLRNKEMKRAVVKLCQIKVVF
Procedure, shortened: as §1

[10] = target: T9, UniProt Q8VG01
T9 sequence (whole entry): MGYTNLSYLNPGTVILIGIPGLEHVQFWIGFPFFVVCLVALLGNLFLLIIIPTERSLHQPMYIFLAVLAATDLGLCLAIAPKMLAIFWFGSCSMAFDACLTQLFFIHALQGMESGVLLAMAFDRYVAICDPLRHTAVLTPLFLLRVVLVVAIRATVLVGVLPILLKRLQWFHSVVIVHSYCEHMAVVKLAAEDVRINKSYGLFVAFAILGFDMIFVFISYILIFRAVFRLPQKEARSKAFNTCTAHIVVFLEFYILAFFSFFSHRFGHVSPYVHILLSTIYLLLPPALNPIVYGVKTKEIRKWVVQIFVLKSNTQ
Procedure, shortened: as §1

[11] = target: T10, UniProt Q8VG22
T10 sequence (whole entry): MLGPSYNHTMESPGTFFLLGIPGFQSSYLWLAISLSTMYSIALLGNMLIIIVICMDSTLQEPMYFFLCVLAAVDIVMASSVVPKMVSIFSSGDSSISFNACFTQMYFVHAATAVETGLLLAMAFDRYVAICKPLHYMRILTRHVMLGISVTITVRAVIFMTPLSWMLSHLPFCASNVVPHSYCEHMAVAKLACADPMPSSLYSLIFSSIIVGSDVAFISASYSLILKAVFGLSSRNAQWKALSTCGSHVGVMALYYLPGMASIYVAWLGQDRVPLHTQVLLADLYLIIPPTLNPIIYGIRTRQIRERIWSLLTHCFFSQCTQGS
Procedure, shortened: as §1

[12] = target: UniProt Q8VG26
Procedure, shortened: as §1

[13] = target: UniProt Q8VF73
Procedure, shortened: as §1

[14] = target: UniProt Q8VFB8
Procedure, shortened: as §1

[15] = target: UniProt Q8VFQ6
Procedure, shortened: as §1
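Note: active if original authors judged signal statistically different from baseline.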

Sequence of UniProt Q8VF06 (Q8VF06 as listed by the source): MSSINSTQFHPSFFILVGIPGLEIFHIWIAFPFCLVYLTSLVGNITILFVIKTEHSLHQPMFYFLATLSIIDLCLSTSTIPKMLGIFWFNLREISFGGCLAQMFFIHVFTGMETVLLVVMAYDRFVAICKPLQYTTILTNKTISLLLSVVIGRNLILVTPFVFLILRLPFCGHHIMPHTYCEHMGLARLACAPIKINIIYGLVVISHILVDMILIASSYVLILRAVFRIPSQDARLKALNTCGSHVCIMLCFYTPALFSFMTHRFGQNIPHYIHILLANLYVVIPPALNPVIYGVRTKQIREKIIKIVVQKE
Sequence of UniProt Q8VG26 (Q8VG26 as listed by the source): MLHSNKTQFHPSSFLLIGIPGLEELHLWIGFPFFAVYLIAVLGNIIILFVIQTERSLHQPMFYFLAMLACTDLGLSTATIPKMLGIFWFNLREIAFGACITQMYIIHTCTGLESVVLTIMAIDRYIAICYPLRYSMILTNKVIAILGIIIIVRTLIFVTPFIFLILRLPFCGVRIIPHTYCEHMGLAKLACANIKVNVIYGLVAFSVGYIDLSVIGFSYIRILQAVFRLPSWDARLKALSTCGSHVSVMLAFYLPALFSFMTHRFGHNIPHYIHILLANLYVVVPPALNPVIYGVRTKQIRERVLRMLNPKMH
Sequence of UniProt Q8VFB8 (Q8VFB8 as listed by the source): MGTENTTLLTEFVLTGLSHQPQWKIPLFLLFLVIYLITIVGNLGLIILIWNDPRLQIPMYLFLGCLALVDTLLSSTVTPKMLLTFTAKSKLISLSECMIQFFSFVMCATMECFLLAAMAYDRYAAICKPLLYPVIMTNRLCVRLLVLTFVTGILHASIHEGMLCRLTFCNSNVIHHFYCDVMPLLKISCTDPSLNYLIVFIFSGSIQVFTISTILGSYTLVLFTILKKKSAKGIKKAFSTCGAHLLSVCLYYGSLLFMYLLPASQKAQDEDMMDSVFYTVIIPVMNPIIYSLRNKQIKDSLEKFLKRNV
Sequence of UniProt Q8VFQ6 (Q8VFQ6 as listed by the source): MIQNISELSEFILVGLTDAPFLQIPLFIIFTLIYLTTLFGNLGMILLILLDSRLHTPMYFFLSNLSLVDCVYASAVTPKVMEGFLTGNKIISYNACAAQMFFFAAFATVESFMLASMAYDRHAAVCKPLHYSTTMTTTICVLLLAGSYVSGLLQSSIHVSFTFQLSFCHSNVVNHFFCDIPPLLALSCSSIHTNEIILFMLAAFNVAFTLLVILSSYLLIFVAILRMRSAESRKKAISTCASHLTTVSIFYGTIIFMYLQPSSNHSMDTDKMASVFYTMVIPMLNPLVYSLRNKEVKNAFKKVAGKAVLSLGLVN
Sequence of UniProt Q8VF73 (Q8VF73 as listed by the source): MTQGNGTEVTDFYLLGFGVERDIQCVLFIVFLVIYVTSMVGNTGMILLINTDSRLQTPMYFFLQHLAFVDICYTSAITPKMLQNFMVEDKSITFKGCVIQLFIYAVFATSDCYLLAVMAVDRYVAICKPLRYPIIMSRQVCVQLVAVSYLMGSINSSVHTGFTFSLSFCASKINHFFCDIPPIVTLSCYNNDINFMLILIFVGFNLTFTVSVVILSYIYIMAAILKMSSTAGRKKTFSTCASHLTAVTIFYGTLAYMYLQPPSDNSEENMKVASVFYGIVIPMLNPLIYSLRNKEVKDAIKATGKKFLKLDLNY

SMILES	odorant receptor agonist call [1]	odorant receptor agonist call [2]	odorant receptor agonist call [3]	odorant receptor agonist call [4]	odorant receptor agonist call [5]	odorant receptor agonist call [6]	odorant receptor agonist call [7]	odorant receptor agonist call [8]	odorant receptor agonist call [9]	odorant receptor agonist call [10]	odorant receptor agonist call [11]	odorant receptor agonist call [12]	odorant receptor agonist call [13]	odorant receptor agonist call [14]	odorant receptor agonist call [15]
CCCCCCCCCCCC(=O)O	inactive														
CCCCCCCCC(=O)O	active	inactive	inactive	inactive	inactive	inactive	inactive	inactive	inactive	inactive	inactive	inactive			
CCCCOC(=O)CCC	inactive											inactive			
CC12CCC(CC1=O)C2(C)C (stereo not given)		active	inactive	inactive	active	inactive	inactive	inactive	inactive	inactive	inactive				
CCCCCCCCCS		inactive	inactive	inactive	inactive	inactive	inactive	inactive	active	inactive	inactive				
CCCC(C)=O	inactive	inactive		inactive	inactive	inactive			inactive	inactive	inactive	inactive			
CCCCCCCCO	inactive	inactive	inactive	inactive	inactive	inactive	inactive	inactive	active	inactive	inactive	inactive			
O=C(O)CCCCCCCCCC(=O)O	inactive														
CCCCCOC(=O)CCCCC		inactive	inactive	inactive	inactive	inactive	inactive	inactive	inactive	inactive	inactive				
O=C1Cc2ccccc2O1		inactive	inactive	active	inactive	inactive	inactive	inactive	inactive	inactive	active				
CC(C)=CCCC(C)=CCO		inactive	inactive	inactive	inactive	inactive	inactive	inactive	active	inactive	inactive				
CCCCCCCC(=O)[O-].[H+]	active	inactive		inactive	inactive	inactive			inactive	active	inactive	inactive			
CCOC(=O)C(C)C		inactive	inactive	inactive	inactive	inactive	inactive	inactive	inactive	inactive	inactive				
O=C(c1ccccc1)c1ccccc1		inactive	inactive	active	inactive	inactive	inactive	inactive	inactive	inactive	inactive				
CCCCC=O	inactive		inactive		inactive		inactive	inactive		inactive		inactive			
CC(=O)OCC=C(C)C		inactive	inactive	inactive	inactive	inactive	inactive	inactive	inactive	inactive	inactive				
CCCCCCOC(C)=O		inactive	inactive	inactive	inactive	inactive	inactive	inactive	inactive	inactive	inactive				
CCCCCCCO	inactive	inactive	inactive	inactive	inactive	inactive	inactive	inactive	inactive	inactive	active	inactive			
CCCCCCCCCO	inactive	inactive	inactive	inactive	inactive	inactive	inactive	inactive	inactive	inactive	inactive	inactive			
CCCCCCCCCCC(=O)O	inactive														
O=C(O)CCCCCBr	inactive		inactive		inactive		inactive	inactive		active					
COc1cc(C(=O)O)ccc1O		inactive	inactive	inactive	inactive	inactive	inactive	inactive	inactive	inactive	inactive				
CCC(=O)C(=O)CC		inactive	inactive	inactive	inactive	inactive	inactive	inactive	inactive	inactive	active				
c1ccccc1		inactive	inactive	inactive	inactive	inactive	inactive	inactive	inactive	inactive	inactive				

SMILES	odorant receptor agonist call [1]	odorant receptor agonist call [2]	odorant receptor agonist call [3]	odorant receptor agonist call [4]	odorant receptor agonist call [5]	odorant receptor agonist call [6]	odorant receptor agonist call [7]	odorant receptor agonist call [8]	odorant receptor agonist call [9]	odorant receptor agonist call [10]	odorant receptor agonist call [11]	odorant receptor agonist call [12]	odorant receptor agonist call [13]	odorant receptor agonist call [14]	odorant receptor agonist call [15]
O=C([O-])CCCCCCCC(=O)[O-].[H+].[H+]	inactive		inactive		inactive		inactive	inactive		inactive		inactive			
CCCCCC(=O)CC		inactive	inactive	inactive	inactive	inactive	inactive	inactive	inactive	inactive	inactive				
O=C(O)CCCCCCCCCCCBr	active														
CCCCCCCCCCO		inactive	inactive	inactive	inactive	inactive	inactive	inactive	inactive	inactive	inactive				
O=C1CCOc2ccccc21		inactive	inactive	inactive	active	active	inactive	inactive	inactive	inactive	active		active	active	inactive
CCCCC(=O)O	inactive	inactive	inactive	inactive	inactive	inactive	inactive	inactive	inactive	inactive	inactive	inactive			
CCCC(=O)C(C)=O		inactive	inactive	inactive	inactive	inactive	inactive	inactive	inactive	inactive	active				
CCCCCCCCCCCO	active		inactive		inactive		inactive	inactive		inactive					
CCCCCCO	inactive	inactive	inactive	inactive	inactive	inactive	inactive	inactive	inactive	inactive	active	inactive			
C=C(C)C1CCC(C)C(=O)C1 (stereo not given)		inactive	inactive	inactive	active	inactive	inactive	inactive	inactive	inactive	active				
CCC(C(=O)O)c1ccccc1 (stereo not given)		inactive		inactive	inactive	inactive			inactive	inactive	inactive				
CCCCCC1=C(C)CCC1=O		inactive	inactive	inactive	active	inactive	inactive	inactive	inactive	inactive	active				
Cc1occc1SSc1ccoc1C			inactive		inactive		inactive	inactive		inactive					
CCCCCOC(=O)CC			inactive		inactive		inactive	inactive		inactive					
CCCCCCC(=O)[O-].[H+]		inactive		inactive	inactive	inactive			inactive	active	inactive	inactive			
CC(=O)OCc1ccc2c(c1)OCO2			inactive		inactive		inactive	inactive		inactive					
CC(=O)OCc1ccccc1		inactive	inactive	inactive	inactive	inactive	inactive	inactive	inactive	inactive	active				
C=CCOC(=O)CCCCCC		inactive	inactive	inactive	inactive	inactive	inactive	inactive	inactive	inactive	inactive				
CCCCCCC(=O)OCCCC			inactive		inactive		inactive	inactive		active					
CCC(C)O (stereo not given)			inactive		inactive		inactive	inactive		inactive					
CC(=O)Oc1ccccc1		inactive	inactive	inactive	inactive	inactive	inactive	inactive	inactive	inactive	active				
CCCCCCCCCC(=O)[O-].[H+]		inactive	inactive	inactive	inactive	inactive	inactive	inactive	inactive	inactive	inactive				
CCCCCCCCS		inactive	inactive	inactive	inactive	inactive	inactive	inactive	inactive	inactive	inactive				
C=C1C2CCC(C2)C1(C)C (stereo not given)			inactive		inactive		inactive	inactive		inactive					
